High-throughput results from PubChem BioAssay.
This excerpt belongs to a sample that is enriched for hits.
HUVEC inhibit – inhibitors of human endothelial cell proliferation; HUVEC proliferation, CellTiter-Glo luminescence, 72 h; active compounds read low; viability, % at 10 µM (by protocol); 1.1% of 86,000 active; AID 648;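 active = viability at or below 30%; inactive = viability above 30%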;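 note: 100% = median luminescence of DMSO-only cell control wells on each plate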
Fibroblast inh – blocks proliferation of human lung fibroblasts. LL 47 human lung fibroblast viability, ATP luminescence; active compounds read low. viability, % at 10 µM. 1.1% of 85,000 active;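 active = viability at or below 50% in the single dose screen; inactive = viability above 50%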;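 note: compound exposure lasted 72 h before the ATP readout; 100% = median luminescence of untreated cell-only wells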
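Material: Human LL 47 lung fibroblast cells | Input: 1,150 cells/well | Buffer or medium: IMEM plus 15% FBS | Compound dosing: 0.1% DMSO in all compound wells | Times: Overnight cell rest, 72 h compound treatment at 37 °C | Signal: CellTiter-Glo luminescence measuring cellular ATP | Measure: % viability versus median cells-only luminescence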
HCT116 bCat-KO – beta-catenin-lacking colon tumor cell growth suppression | HCT116 beta-catenin knockout viability, CellTiter-Glo, 60 h; active compounds read low | viability, % at 10 µM | 1.5% of 140,000 active | AID 818;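 active = viability at or under a set limit, the compound median less 4 SD, cut at about 6% in these data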;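 note: 0% = Hyamine 1622 control at 20 µM and 100% = untreated cell control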
HCT116 PTEN-null – suppresses growth of cells with PTEN deletion; HCT116 PTEN-null viability, CellTiter-Glo, 60 h; active compounds read low; viability, % at 10 µM; 1.2% of 140,000 active; AID 827;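 active = viability at or below a set limit, 4 SD under the median of all tested compounds, cut at about 3.7% in these data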;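 note: PTEN knockout HCT116 line with beta catenin targeted HCT116 as companion control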
PTK2B oligo ant – antagonists of human Pyk2 oligomerization; Q293 cells, Pyk2 FERM NanoBiT luminescence; active compounds read low; AID 1347419; 0.83% of 99,000 active; z-score (the deposit names both 25 µM and 10 µM);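 active = Z-score of -3 or lower, scaled per plate to the spread of control and sample wells; inactive = z-score above -3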;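 note: negative z-score means lost luminescence so less FERM oligomerization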
Target sequence (Q14289 whole entry, looked up): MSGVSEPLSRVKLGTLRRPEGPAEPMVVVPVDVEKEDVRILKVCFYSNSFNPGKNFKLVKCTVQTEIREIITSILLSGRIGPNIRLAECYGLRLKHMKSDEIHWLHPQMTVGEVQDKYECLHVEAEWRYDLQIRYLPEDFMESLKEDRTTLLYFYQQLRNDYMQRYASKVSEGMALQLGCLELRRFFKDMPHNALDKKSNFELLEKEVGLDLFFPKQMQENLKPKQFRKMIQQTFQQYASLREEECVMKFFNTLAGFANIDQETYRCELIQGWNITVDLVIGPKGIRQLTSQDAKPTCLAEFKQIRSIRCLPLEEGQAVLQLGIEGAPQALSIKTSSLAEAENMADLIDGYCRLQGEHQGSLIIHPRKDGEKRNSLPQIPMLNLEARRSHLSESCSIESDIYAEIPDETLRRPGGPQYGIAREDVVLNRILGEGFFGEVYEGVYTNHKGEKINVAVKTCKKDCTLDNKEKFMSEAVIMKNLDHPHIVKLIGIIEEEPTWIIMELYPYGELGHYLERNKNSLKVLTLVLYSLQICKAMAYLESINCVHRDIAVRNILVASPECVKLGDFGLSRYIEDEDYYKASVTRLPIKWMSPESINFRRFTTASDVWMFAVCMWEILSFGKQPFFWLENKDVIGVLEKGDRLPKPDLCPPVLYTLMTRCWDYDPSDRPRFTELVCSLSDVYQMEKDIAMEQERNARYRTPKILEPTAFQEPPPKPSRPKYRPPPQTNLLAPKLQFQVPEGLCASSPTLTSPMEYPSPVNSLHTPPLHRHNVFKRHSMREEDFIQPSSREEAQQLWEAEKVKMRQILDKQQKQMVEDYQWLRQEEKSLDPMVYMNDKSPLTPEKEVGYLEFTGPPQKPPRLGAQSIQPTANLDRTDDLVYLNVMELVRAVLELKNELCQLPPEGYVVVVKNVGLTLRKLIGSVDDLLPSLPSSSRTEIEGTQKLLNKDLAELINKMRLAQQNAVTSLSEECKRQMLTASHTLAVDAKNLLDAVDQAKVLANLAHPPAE
H69AR inhibit – blocks growth of human H69AR lung tumor cells. H69AR lung tumor viability, ATP luminescence, 72 h; active compounds read low. 6% of 85,000 active. viability, % at 10 µM;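 active = viability at or below 40%; inactive = viability above 40%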;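 note: multidrug resistant small cell line overexpressing MRP-1 efflux transporter; 100% = mean luminescence of untreated control wells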
* = called active by the depositor; x = no result shown.

SMILES | HUVEC inhibit | Fibroblast inh | HCT116 bCat-KO | HCT116 PTEN-null | PTK2B oligo ant | H69AR inhibit
C=CCn1c(O)c(C(C)=NCc2cccnc2)c(=O)[nH]c1=O | 85.4 | 95.1 | 106.7 | 105.3 | 0.37 | 86.3
O=C(C1CC(c2ccccc2O)=NO1)N1CCC2(CC1)OCCO2 (stereo not given) | 90.6 | 90.1 | 93.5 | 72.7 | 0.43 | 74.1
Cc1ccc(-n2c(O)c(C=Nc3ccccc3N)c(=O)[nH]c2=O)cc1C | 98.6 | 109.6 | 77.8 | 72.8 | -0.7 | 13.1*
FC(F)(F)c1ccc2c(c1)N(CCCN1CCN(CCCl)CC1)c1ccccc1S2 | 36.5 | 88.7 | 67.5 | 56.0 | -0.31 | 1.4*
CCc1cc2c(s1)NC(=O)CN=C2c1cccs1 | 79.2 | 91.3 | 88.2 | 86.5 | -0.41 | 23.1*
CCOC(=O)c1c(C)n(Cc2ccccc2)c2ccc(OCC(O)CN3C(=O)CNC3=O)cc12 (stereo not given) | 86.4 | 101.9 | 91.7 | 92.2 | -1.32 | 27.3*
Brc1ccc(CN2CCNCC2)s1 | 108.2 | 102.8 | 102.6 | 112.3 | 2.25 | 105.5
CC(C)Oc1cc(-n2c(=S)[nH]c3ccccc3c2=O)c(Cl)cc1Cl | x | x | 76.1 | 70.1 | -2.54 | x
C=CCn1c(O)c(C(C)=NCc2cc(OC)cc(OC)c2)c(=O)[nH]c1=O | 26.1* | 48.1* | 26.9 | 32.3 | -0.83 | 37.6*
CCC(C)C1(CC)C(=O)NC(=O)N=C1N (stereo not given) | x | x | 91.0 | 77.4 | x | x
CCn1c(C)c(C(=O)O)c2cc(OC)ccc21 | 96.4 | 100.2 | 95.4 | 96.6 | 0.2 | 80.9
Cc1ccccc1C(O)(Cc1ccccc1)C1CN2CCC1CC2 (stereo not given) | 47.8 | 70.9 | 1.1* | 0.3* | 1.18 | 41.8
CCCCCCn1c(O)c(C=NC2CCN(Cc3ccccc3)CC2)c(=O)[nH]c1=O | 93.5 | 97.3 | 43.6 | 38.2 | 0.26 | 65.6
O=C1CN=C(c2ccccc2F)c2cc(Cl)ccc2N1 | x | x | 87.1 | 100.0 | x | x
CN[C@H]1C[C@H]2O[C@@](C)([C@H]1OC)n1c3ccccc3c3c4c(c5c6ccccc6n2c5c31)C(=O)NC4 | x | x | 2.1* | 1.2* | x | x
Cc1ccc(-n2c(O)c(C=NCc3cccnc3)c(=O)[nH]c2=O)cc1C | 86.5 | 94.9 | 98.6 | 106.9 | -1.52 | 88.8
CN(C)c1ccc(N=Cc2c(O)n(CCC3=CCCCC3)c(=O)[nH]c2=O)cc1 | 64.5 | 99.4 | 89.1 | 90.6 | -3.42* | 10.1*
